These results are taken from ChEMBL document CHEMBL3997768, “The synthesis and antistaphylococcal activity of dehydroabietic acid derivatives: modifications at C12 and C7” (2017).

The structures appear in SMILES notation. In brackets after ≈: the same amount, converted by molar mass. Activity calls are given as the source filed them. No rule for the calls is given here.

Holding throughout (type): functional
Assay [1] concerns Staphylococcus aureus. The assay is described as follows: Antibacterial activity against Staphylococcus aureus Newman after 18 hrs by two fold serial dilution method. The method, boiled down: (§1)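 Strains were grown overnight at 37 °C in TSB without antibiotic, diluted 1000-fold, and grown 2–3 h to A600 0.6. They were then diluted 1:400 in fresh TSB. Compounds in DMSO were two-fold serially diluted to a final 0.39–50 and mixed with an equal volume of bacteria. A600 was read after 18 h. MIC is the lowest concentration inhibiting growth. Triplicate; vancomycin and tetracycline were positive controls.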

Assay [2] has as its system Staphylococcus aureus. In words: Antibacterial activity against aminoglycosides/tetracycline-resistant Staphylococcus aureus NRS-1 after 18 hrs by two fold serial dilution method. To be noted: NRS-1, 18 h. The essentials: (§2)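 Strains grown overnight at 37 °C in TSB without antibiotic. Cultures were diluted 1000-fold, grown at 37 °C for 2–3 h to A600 0.6, then diluted 1:400 in fresh TSB. Equal volumes of bacteria and two-fold serial DMSO dilutions (final 0.39–50) were mixed. A600 was read after 18 h. MIC was the lowest concentration inhibiting growth. Run in triplicate, with vancomycin and tetracycline controls.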

Assay [3] relates to Staphylococcus aureus. The assay is described as follows: Antibacterial activity against erythromycin-resistant Staphylococcus aureus NRS-70 after 18 hrs by two fold serial dilution method. To be noted: NRS-70, 18 h. The essentials: as §2
Assay [4] has as its system Staphylococcus aureus. In words: Antibacterial activity against oxacillin/tetracycline-resistant Staphylococcus aureus NRS-100 after 18 hrs by two fold serial dilution method. To be noted: NRS-100, 18 h. The method, boiled down:
as §2

Assay [5] concerns Staphylococcus aureus. In words: Antibacterial activity against gentamicin-resistant Staphylococcus aureus NRS-108 after 18 hrs by two fold serial dilution method. To be noted: NRS-108, 18 h. The essentials:
as §2

Assay [6] has as its system Staphylococcus aureus. The assay is described as follows: Antibacterial activity against linezolid-resistant Staphylococcus aureus NRS-271 containing phage type E-MRSA after 18 hrs by two fold serial dilution method. To be noted: NRS-271, 18 h. The method, boiled down:
as §2

The next assay has as its system Escherichia coli. The assay is described as follows: Antibacterial activity against Escherichia coli AB1157 at 50 ug/ml after 18 hrs by two fold serial dilution method. The method, boiled down:
as §1

Turning to `CC(C)c1cc2c(cc1Br)[C@@]1(C)CCC[C@@](C)(C(=O)O)[C@@H]1C/C2=N\OCCCNC(=O)c1cc2ccccc2s1`, the MIC with Staphylococcus aureus [1] is 4 µM (≈ 2.5 µg/mL); against Staphylococcus aureus [2] it was over 40 µM; in the assay with Staphylococcus aureus [3], over 40 µM; against Staphylococcus aureus [4], over 40 µM; against Staphylococcus aureus [5], over 40 µM; against Staphylococcus aureus [6] it was over 40 µM. Besides, the outcome with Escherichia coli was inactive.

In the case of `CC(C)c1cc2c(cc1Br)[C@@]1(C)CCC[C@@](C)(C(=O)O)[C@@H]1C/C2=N\OCCCNC(=O)c1cc(Br)cs1`, the MIC was 1.91 to 3.82 µM (≈ 1.25 to 2.5 µg/mL) with Staphylococcus aureus [1]; 4.78 to 9.55 µM (≈ 3.13 to 6.25 µg/mL) in the assay with Staphylococcus aureus [2]; 1.91 to 2.38 µM (≈ 1.25 to 1.56 µg/mL) against Staphylococcus aureus [3]; 4.78 µM (≈ 3.13 µg/mL) against Staphylococcus aureus [4]; 2.38 to 3.82 µM (≈ 1.56 to 2.5 µg/mL) with Staphylococcus aureus [5]; 2.38 to 3.82 µM (≈ 1.56 to 2.5 µg/mL) with Staphylococcus aureus [6]. For the same molecule, in the assay with Escherichia coli, the outcome was inactive.

Turning to `CC(C)c1cc2c(cc1Br)[C@@]1(C)CCC[C@@](C)(C(=O)O)[C@@H]1C/C2=N\OCCCNC(=O)c1cccc(C(F)(F)F)c1`, the MIC with Staphylococcus aureus [1] was 1.96 to 3.92 µM (≈ 1.25 to 2.5 µg/mL); in the assay with Staphylococcus aureus [2] it was over 19.6 µM; against Staphylococcus aureus [3] it was 4.91 µM (≈ 3.13 µg/mL); with Staphylococcus aureus [4], 4.91 µM (≈ 3.13 µg/mL); in the assay with Staphylococcus aureus [5], 3.92 to 4.91 µM (≈ 2.5 to 3.13 µg/mL); in the assay on Staphylococcus aureus [6], 3.92 to 4.91 µM (≈ 2.5 to 3.13 µg/mL). Further, the outcome in the assay on Escherichia coli was inactive.

`CC(C)c1cc2c(cc1Br)[C@@]1(C)CCC[C@@](C)(C(=O)O)[C@@H]1C/C2=N\OCCNC(=O)c1ccc(Br)s1`: the MIC in the assay with Staphylococcus aureus [1] was 3.9 µM (≈ 2.5 µg/mL); against Staphylococcus aureus [2] it was 4.89 to 9.76 µM (≈ 3.13 to 6.25 µg/mL); against Staphylococcus aureus [3], 2.44 to 3.9 µM (≈ 1.56 to 2.5 µg/mL); against Staphylococcus aureus [4], 4.89 µM (≈ 3.13 µg/mL); in the assay with Staphylococcus aureus [5], 2.44 to 3.9 µM (≈ 1.56 to 2.5 µg/mL); against Staphylococcus aureus [6], 2.44 to 3.9 µM (≈ 1.56 to 2.5 µg/mL). For the same molecule, in the assay on Escherichia coli, the outcome was inactive.

For the molecule `CC(C)c1cc2c(cc1Br)[C@@]1(C)CCC[C@@](C)(C(=O)O)[C@@H]1C/C2=N\OCCNC(=O)c1cccc(C(F)(F)F)c1`, the MIC against Staphylococcus aureus [1] is 4.01 µM (≈ 2.5 µg/mL); in the assay with Staphylococcus aureus [2], 5.02 µM (≈ 3.13 µg/mL); against Staphylococcus aureus [3], 2.5 to 4.01 µM (≈ 1.56 to 2.5 µg/mL); in the assay with Staphylococcus aureus [4] it was 5.02 µM (≈ 3.13 µg/mL); against Staphylococcus aureus [5], 2.5 to 4.01 µM (≈ 1.56 to 2.5 µg/mL); with Staphylococcus aureus [6], 2.5 to 4.01 µM (≈ 1.56 to 2.5 µg/mL). The outcome with Escherichia coli was inactive.

As for `CC(C)c1cc2c(cc1Br)[C@@]1(C)CCC[C@@](C)(C(=O)O)[C@@H]1C/C2=N\OCCNC(=O)c1cc2ccccc2s1`, the MIC in the assay on Staphylococcus aureus [1] is 2.04 to 4.09 µM (≈ 1.25 to 2.5 µg/mL); against Staphylococcus aureus [2], 4.09 to 5.12 µM (≈ 2.5 to 3.13 µg/mL); in the assay with Staphylococcus aureus [3], 2.04 to 4.09 µM (≈ 1.25 to 2.5 µg/mL); in the assay with Staphylococcus aureus [4] it was 2.55 to 4.09 µM (≈ 1.56 to 2.5 µg/mL); against Staphylococcus aureus [5], 2.55 to 4.09 µM (≈ 1.56 to 2.5 µg/mL); against Staphylococcus aureus [6], 2.05 to 2.55 µM (≈ 1.25 to 1.56 µg/mL). Further, the outcome in the assay with Escherichia coli was inactive.

As for `CC(C)c1cc2c(cc1Br)[C@@]1(C)CCC[C@@](C)(C(=O)O)[C@@H]1C/C2=N\OCCCNC(=O)c1ccc(Cl)s1`, the MIC was 2.05 to 4.1 µM (≈ 1.25 to 2.5 µg/mL) in the assay on Staphylococcus aureus [1]; 10.2 to 20.5 µM (≈ 6.25 to 12.5 µg/mL) in the assay on Staphylococcus aureus [2]; 2.56 to 4.1 µM (≈ 1.56 to 2.5 µg/mL) with Staphylococcus aureus [3]; 5.13 µM (≈ 3.13 µg/mL) against Staphylococcus aureus [4]; 2.56 to 4.1 µM (≈ 1.56 to 2.5 µg/mL) against Staphylococcus aureus [5]; 2.56 to 4.1 µM (≈ 1.56 to 2.5 µg/mL) with Staphylococcus aureus [6]. The outcome in the assay on Escherichia coli was inactive.

`CC(C)c1cc2c(cc1Br)[C@@]1(C)CCC[C@@](C)(C(=O)O)[C@@H]1C/C2=N\OCCCNC(=O)Cc1cccc(C(F)(F)F)c1`: the MIC was 1.92 to 3.84 µM (≈ 1.25 to 2.5 µg/mL) in the assay on Staphylococcus aureus [1]; over 19.2 µM against Staphylococcus aureus [2]; 1.92 to 2.39 µM (≈ 1.25 to 1.56 µg/mL) with Staphylococcus aureus [3]; 3.84 to 4.8 µM (≈ 2.5 to 3.13 µg/mL) in the assay on Staphylococcus aureus [4]; 2.39 to 3.84 µM (≈ 1.56 to 2.5 µg/mL) in the assay with Staphylococcus aureus [5]; 2.39 to 3.84 µM (≈ 1.56 to 2.5 µg/mL) with Staphylococcus aureus [6]. For the same molecule, the result in the assay on Escherichia coli was inactive.

Regarding `CC(C)c1cc2c(cc1Br)[C@@]1(C)CCC[C@@](C)(C(=O)O)[C@@H]1C/C2=N\OCCCNC(=O)c1ccc(Br)s1`, the MIC in the assay on Staphylococcus aureus [1] is 1.91 to 3.82 µM (≈ 1.25 to 2.5 µg/mL); against Staphylococcus aureus [2] it was over 19.1 µM; in the assay on Staphylococcus aureus [3] it was 2.38 to 3.82 µM (≈ 1.56 to 2.5 µg/mL); with Staphylococcus aureus [4] it was 4.78 µM (≈ 3.13 µg/mL); against Staphylococcus aureus [5] it was 2.38 to 3.82 µM (≈ 1.56 to 2.5 µg/mL); against Staphylococcus aureus [6], 2.38 to 3.82 µM (≈ 1.56 to 2.5 µg/mL). In addition, the result in the assay on Escherichia coli was inactive.

As for `CC(C)c1cc2c(cc1Br)[C@@]1(C)CCC[C@@](C)(C(=O)O)[C@@H]1C/C2=N\OCCCNC(=O)c1ccc[nH]1`, the MIC is 4.48 µM (≈ 2.5 µg/mL) against Staphylococcus aureus [1]; 5.6 µM (≈ 3.13 µg/mL) with Staphylococcus aureus [2]; 2.79 to 4.48 µM (≈ 1.56 to 2.5 µg/mL) against Staphylococcus aureus [3]; 2.79 to 4.48 µM (≈ 1.56 to 2.5 µg/mL) against Staphylococcus aureus [4]; 2.79 to 4.48 µM (≈ 1.56 to 2.5 µg/mL) in the assay with Staphylococcus aureus [5]; 2.79 to 4.48 µM (≈ 1.56 to 2.5 µg/mL) with Staphylococcus aureus [6]. Also, the result in the assay with Escherichia coli was inactive.

Consider `CC(C)c1cc2c(cc1Br)[C@@]1(C)CCC[C@@](C)(C(=O)O)[C@@H]1C/C2=N\OCCNC(=O)c1ccc(Cl)s1`, for which the MIC is 4.19 µM (≈ 2.5 µg/mL) against Staphylococcus aureus [1]; 5.25 to 10.5 µM (≈ 3.13 to 6.25 µg/mL) against Staphylococcus aureus [2]; 2.62 to 4.19 µM (≈ 1.56 to 2.5 µg/mL) in the assay with Staphylococcus aureus [3]; 4.19 µM (≈ 2.5 µg/mL) with Staphylococcus aureus [4]; 2.62 to 4.19 µM (≈ 1.56 to 2.5 µg/mL) against Staphylococcus aureus [5]; 1.56 to 2.5 µM (≈ 0.93 to 1.49 µg/mL) against Staphylococcus aureus [6]. In addition, the result in the assay on Escherichia coli was inactive.

`CN[C@H](CC(C)C)C(=O)N[C@H]1C(=O)N[C@@H](CC(N)=O)C(=O)N[C@H]2C(=O)N[C@H]3C(=O)N[C@H](C(=O)N[C@H](C(=O)O)c4cc(O)cc(O)c4-c4cc3ccc4O)[C@H](O)c3ccc(c(Cl)c3)Oc3cc2cc(c3O[C@@H]2O[C@H](CO)[C@@H](O)[C@H](O)[C@H]2O[C@H]2C[C@](C)(N)[C@H](O)[C@H](C)O2)Oc2ccc(cc2Cl)[C@H]1O` [VANCOMYCIN]: the MIC in the assay with Staphylococcus aureus [1] is under 1.73 µM; in the assay on Staphylococcus aureus [2] it was 1.72 to 3.45 µM (≈ 2.49 to 5 µg/mL); with Staphylococcus aureus [3] it was under 1.72 µM; in the assay with Staphylococcus aureus [4] it was 0.86 to 1.72 µM (≈ 1.25 to 2.49 µg/mL); with Staphylococcus aureus [5], under 1.72 µM; with Staphylococcus aureus [6], under 1.72 µM.

Regarding `CC(C)c1cc2c(cc1Br)[C@@]1(C)CCC[C@@](C)(C(=O)O)[C@@H]1C/C2=N\OCCCNC(=O)Cc1ccc(C(F)(F)F)cc1`, the MIC against Staphylococcus aureus [1] was 3.84 µM (≈ 2.5 µg/mL); against Staphylococcus aureus [2] it was over 19.2 µM; in the assay on Staphylococcus aureus [3] it was 2.39 to 3.84 µM (≈ 1.56 to 2.5 µg/mL); in the assay with Staphylococcus aureus [4] it was 4.8 to 9.59 µM (≈ 3.13 to 6.25 µg/mL); in the assay on Staphylococcus aureus [5], 2.39 to 3.84 µM (≈ 1.56 to 2.5 µg/mL); against Staphylococcus aureus [6], 4.8 to 9.59 µM (≈ 3.13 to 6.25 µg/mL). For the same molecule, in the assay on Escherichia coli, the result was inactive.

Regarding `CC(C)c1cc2c(cc1Br)[C@@]1(C)CCC[C@@](C)(C(=O)O)[C@@H]1C/C2=N\OCCCNC(=O)c1ccc(C(F)(F)F)cc1`, the MIC was 1.96 to 3.92 µM (≈ 1.25 to 2.5 µg/mL) against Staphylococcus aureus [1]; 9.8 to 19.6 µM (≈ 6.25 to 12.5 µg/mL) against Staphylococcus aureus [2]; 1.96 to 2.45 µM (≈ 1.25 to 1.56 µg/mL) against Staphylococcus aureus [3]; 4.91 µM (≈ 3.13 µg/mL) against Staphylococcus aureus [4]; 2.45 to 3.92 µM (≈ 1.56 to 2.5 µg/mL) in the assay with Staphylococcus aureus [5]; 2.45 to 3.92 µM (≈ 1.56 to 2.5 µg/mL) in the assay on Staphylococcus aureus [6]. Further, the outcome in the assay with Escherichia coli was inactive.
